# A selection: hits, their analogues and other compounds. The true share with any hit is near 2.1%.
# MLL AF4-AF9 inh: inhibitors of AF4 peptide binding to AF9, primary screen, biochemical, AlphaScreen, biotin-AF4 peptide, FLAG-AF9, single point | Protein AF-9 (Homo sapiens), P42568 | inhibition, % at 10 µM | 350,000 tested, 0.47% active | AID 651704, 2012;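 active = every replicate reaching a set inhibition limit, whatever the replicate mean, cut at about 25% in these data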
# Target sequence (P42568 whole entry, looked up): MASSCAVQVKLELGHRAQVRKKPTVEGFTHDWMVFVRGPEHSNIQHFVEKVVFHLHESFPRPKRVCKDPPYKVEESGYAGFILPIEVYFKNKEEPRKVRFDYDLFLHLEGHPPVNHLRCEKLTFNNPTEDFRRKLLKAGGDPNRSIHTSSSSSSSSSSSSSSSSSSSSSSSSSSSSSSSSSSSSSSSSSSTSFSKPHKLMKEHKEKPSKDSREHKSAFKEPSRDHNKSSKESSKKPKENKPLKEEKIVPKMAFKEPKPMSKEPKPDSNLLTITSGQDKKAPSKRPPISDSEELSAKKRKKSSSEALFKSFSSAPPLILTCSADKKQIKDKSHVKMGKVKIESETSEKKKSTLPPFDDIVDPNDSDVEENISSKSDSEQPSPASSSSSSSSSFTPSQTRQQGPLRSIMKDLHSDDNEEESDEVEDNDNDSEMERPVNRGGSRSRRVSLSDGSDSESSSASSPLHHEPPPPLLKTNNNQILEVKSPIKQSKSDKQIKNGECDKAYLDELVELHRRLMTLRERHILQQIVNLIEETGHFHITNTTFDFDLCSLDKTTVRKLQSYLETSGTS
# FN deposit inh: inhibitors of fibronectin matrix deposition, primary screen, AH1F cells, Alexa488-fibronectin fluorescence, plate reader; 350,000 tested, 0.086% active; AID 743247, 2014; inhibition, % at 12.6 µM; AH1F fibroblasts, overnight;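 active = mean inhibition across replicates of 30% or more, regardless of how many single replicates reach that level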
#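 Assay system: AH1F fibroblast monolayer, labelled fibronectin deposition. Amount: 10000 cells per well. Also added: labelled fibronectin 24 nM. Compound: single-point pinned compound. Incubation: cell attachment 1 h, compound and FN exposure overnight. Detection: fluorescence after three HBSS washes, excitation 485 nm, emission 525 nm. Read-out: inhibition of fibronectin deposition signal.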
# PDI turbidity: inhibitors of human PDI, primary screen, biochemical, turbidity, single point, plate reader. PDI insulin aggregation turbidity, A650, 90 min. 350,000 tested, 0.052% active. inhibition, % at 10 µM;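 active = mean inhibition across replicates of 30% or more, whatever share of single replicates reach that level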
# FGF22 binding: binders of human FGF22 protein, primary screen, FGF22 synaptogenesis inhibitor project, biophysical, thermal shift, single point. Fibroblast growth factor 22 (Homo sapiens), Q9HCT0. recombinant FGF22 thermal shift, SYPRO orange fluorescence; percent of sucrose octasulfate shift, DMSO zero. activity (Tm shift, normalised), % at 9.99 µM. 340,000 tested, 1.5% active. AID 651658, 2012;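 active = mean Tm shift, scaled 0 neutral to 100 positive control, at about 1.3% or above, every replicate too, limit read from the data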
# ERp5 inh: inhibitors of ERp5-driven insulin aggregation, primary screen, biochemical, turbidity, absorbance 650 nm, single point; Protein disulfide-isomerase A6 (Homo sapiens), Q15084; inhibition, % at 9.99 µM; 350,000 tested, 0.05% active; 90 min; AID 651711, 2012;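 active = mean replicate inhibition above about 25%, with every replicate also reaching it, limit read from the data, passing the limit was not always enough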
# ARNT-TACC3 inh: disruptors of ARNT/TACC3 protein interaction, primary screen, biochemical, AlphaScreen, single concentration | AlphaScreen His-ARNT PAS-B/GST-TACC3 binding, luminescence; TACC3 fragment carries E629A point mutation | inhibition, % at 9.99 µM | 390,000 tested, 0.66% active;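 active = mean inhibition of replicates at least 50% and at least half of replicates each reaching 50%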
# Hits are given with their value; i = inactive; ? = inconclusive; nt = no result given.
SMILES,MLL AF4-AF9 inh,FN deposit inh,PDI turbidity,FGF22 binding,ERp5 inh,ARNT-TACC3 inh
CC(C)Oc1cccc(C(=O)NC(=S)Nc2cccc(NC(=O)c3ccccc3Cl)c2)c1,i,i,?,i,i,49
O=C(C[C@H]1C=C[C@@H](NS(=O)(=O)c2ccccc2)[C@@H](CO)O1)NCc1ccncn1,i,nt,nt,i,i,nt
COCC(=O)N1[C@@H](CO)[C@@H]2c3ccccc3N(C(=O)C3CC3)C[C@@H]21,i,nt,nt,i,i,i
Oc1nc(-c2ccc(Br)cc2)n2ccncc12,i,i,i,43,i,nt
CC12CC(O)C3C(CCC4=CC(=O)CCC43C)C1CCC2=CCO (centres undefined),i,i,i,43,i,i
C/C=C/c1cccc(-c2nc(C(=O)NCc3ccncc3)cc3c2[C@H](CCO)N([S@@](=O)C(C)(C)C)C3)c1,i,i,nt,i,i,52.0
COc1cnc(-c2ccccn2)nc1N(C)C,i,i,i,i,i,74.1
CC(C)(C)c1ccc(C(=O)N2CCNCC2)cc1,nt,i,i,nt,nt,i
COc1ccc(N(CC(=O)Nc2ccc(F)cc2)S(=O)(=O)c2ccccc2[N+](=O)[O-])c(OC)c1,i,i,i,43,i,i
O=C(Nc1ccccc1F)N1CC(=O)N2[C@@H](CO)[C@@H](c3ccc(C#CC4CC4)cc3)[C@@H]2C1,i,nt,nt,nt,i,nt
CCOC(=O)c1cnc2ccc(C(=O)OC)cc2c1Nc1ccc(C(=O)O)cc1,i,i,i,i,i,i
COc1ccc2c3c(n(C)c2c1)[C@H](CO)NCC31CN(Cc2ccccc2Cl)C1,43,i,nt,nt,i,nt
COc1cccc(NC(=O)CN2CCN(S(=O)(=O)c3ccc(C(C)C)cc3)CC2)c1,nt,nt,i,nt,nt,i
COc1ccc(N(CC(=O)Nc2cc(C)cc(C)c2)S(=O)(=O)c2ccccc2[N+](=O)[O-])c(OC)c1,i,i,i,i,i,i
O=C1CN(S(=O)(=O)Cc2ccccc2)C[C@H]2[C@@H](c3ccc(C#Cc4cccnc4)cc3)[C@@H](CO)N12,i,nt,nt,nt,i,nt
COc1ccc(S(=O)(=O)N(C)C[C@@H]2Oc3ccc(NC(=O)c4ccncc4)cc3CC(=O)N([C@@H](C)CO)C[C@@H]2C)cc1,i,i,nt,i,i,i
C[C@@H]1CN([C@H](C)CO)C(=O)c2cc(NC(=O)C3CCCCC3)ccc2O[C@@H](C)CCCCO[C@@H]1CN(C)C(=O)c1ccccc1,i,nt,nt,i,i,i
N/C(=N\NC(=O)Nc1ccc(Cl)cc1)c1ccccn1,i,i,i,i,i,66
C[C@@H]1CCCCO[C@H](CN(C)C(=O)Nc2ccccc2)[C@H](C)CN([C@@H](C)CO)C(=O)c2cc(NS(=O)(=O)c3ccc(Cl)cc3)ccc2O1,i,i,nt,i,i,i
CC(C)N(Cc1ccccc1)C(=S)Nc1ccc(F)cc1,i,i,i,43,i,i
COc1ccc(NC(=O)Nc2ccc3c(c2)C(=O)N([C@@H](C)CO)C[C@@H](C)[C@@H](CN(C)Cc2ccccc2)OCCCC[C@H](C)O3)cc1,i,i,nt,i,i,i
Cc1ccccc1CN1N=C(/C=C/c2ccccc2)CCC1=O,i,i,i,45,i,i
COc1ccc2c3c(n(C)c2c1)[C@@H](CO)N(C(=O)CN(C)C)CC31CCN(Cc2nccs2)CC1,i,nt,nt,i,i,nt
COc1ccccc1NC(=O)C(=O)N/N=C/c1ccc([N+](=O)[O-])s1,i,i,i,44,i,nt
COc1ccc(NC(=O)Cc2c(C(=O)O)n(C)c3ccccc23)cc1OC,i,i,i,43,i,i
SMILES,MLL AF4-AF9 inh,FN deposit inh,PDI turbidity,FGF22 binding,ERp5 inh,ARNT-TACC3 inh
COc1ccc(/C=N\NC(=O)c2ccccc2[N+](=O)[O-])cc1COc1c(F)c(F)c(F)c(F)c1F,i,i,i,4.1,i,nt
CN(C)CC/C=C1/c2cc(F)ccc2CSc2ccc(F)cc21,nt,i,i,nt,nt,i
FC(F)(F)c1cnc(C(c2ccccc2)c2ncn[nH]2)c(Cl)c1 (centres undefined),i,i,i,43,i,i
CCCOc1ccc2c(c1)C(=NN=C(N)N)c1cc(OCCC)ccc1-2,31.7,i,i,i,i,i
COc1ccc(C(=O)N2CCCC(CCC(=O)NCc3ccc(F)c(F)c3)C2)o1 (centres undefined),i,nt,i,43,i,i
CCCNC(=O)N1C[C@@H](C)[C@H](OC)CN(C)C(=O)c2cc(NS(=O)(=O)CC)ccc2OC[C@@H]1C,i,i,nt,i,i,i
C[C@@H]1CCCCO[C@H](CN(C)C(=O)Cc2ccccc2)[C@@H](C)CN([C@@H](C)CO)C(=O)c2cc(NC(=O)Nc3ccccc3)ccc2O1,i,i,nt,i,i,i
CC(C)(O)C#Cc1ccc([C@H]2[C@@H](CO)N3CCCCN(S(C)(=O)=O)C[C@H]23)cc1,nt,i,nt,nt,nt,i
CC1(C)CC[C@]2(C(=O)O)CC[C@]3(C)C(=CC[C@@H]4[C@@]5(C)CC[C@H](O[C@@H]6O[C@H](C(=O)O)[C@@H](O)[C@H](O[C@@H]7OC[C@H](O)[C@H](O)[C@H]7O)[C@H]6O)C(C)(C)[C@@H]5CC[C@]43C)[C@@H]2C1,i,51,88,i,i,i
O=c1[nH]c2ccc(Cl)cc2c(O)c1Cc1ccccc1,i,i,i,44,i,i
COc1cc(/C=N/NC(=O)C(=O)NCC2CCCO2)cc(Cl)c1O (centres undefined),i,i,i,i,i,i
O=C(Cc1cccnc1)N1CC2(C1)[C@@H](c1ccccc1)[C@@H](CO)N2C(=O)C1CC1,i,i,nt,i,i,nt
C/C=C/c1ccc([C@@H]2[C@@H](CO)N(Cc3ccccn3)[C@H]2CNC(C)=O)cc1,i,i,nt,i,i,i
Cc1ccc(C(=O)NCC(=O)OCC(=O)NCC(F)(F)F)cc1,i,i,i,44,i,i
Cc1c(C(=O)NCCCN2CCOCC2)oc2ccc(S(=O)(=O)N3CCOCC3)cc12,i,i,i,43,i,i
CCN(CC)CCN1C(=O)C(=O)/C(=C(/O)c2ccc(S(=O)(=O)N3CCOCC3)cc2)C1c1ccc(C)cc1 (centres undefined),i,i,i,44.2,i,i
COc1ccnc(CSC(N)=Nc2ccc(F)cc2)c1,nt,i,i,nt,nt,81.8
O=C(CN(C(=O)c1csnn1)c1ccccc1F)NCc1ccc2c(c1)OCO2,i,i,i,i,i,i
Fc1ccc2cc(CCO[C@H]3CCCCO3)ncc2c1,i,i,i,i,i,i
COc1cc(C(c2c(C)[nH][nH]c2=O)c2c(C)[nH][nH]c2=O)cc([N+](=O)[O-])c1O,i,i,i,i,i,i
